ARNT TACC3 PPI: ARNT/TACC3 interaction disruption; Q9Y6A5; inhibition, % at 9.99 µM; 390,000 tested, 0.66% active; AlphaScreen His-ARNT PAS-B/GST-TACC3 binding, luminescence; TACC3 fragment carries E629A point mutation; AID 623870;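 active means mean inhibition of replicates at least 50% and at least half of replicates each reaching 50%; inconclusive means half or more replicates reach 50% but mean below 50%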
FGF22 binding: FGF22 (human) thermal shift binding | activity (Tm shift, normalised), % at 9.99 µM | AID 651658 | 340,000 tested, 1.5% active | recombinant FGF22 thermal shift, SYPRO orange fluorescence; percent of sucrose octasulfate shift, DMSO zero | Q9HCT0;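 active means mean Tm shift, scaled 0 neutral to 100 positive control, at about 1.3% or above, every replicate too, limit read from the data; inconclusive means no clear call, values can overlap the other calls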
Target sequence (Q9HCT0 whole entry, looked up): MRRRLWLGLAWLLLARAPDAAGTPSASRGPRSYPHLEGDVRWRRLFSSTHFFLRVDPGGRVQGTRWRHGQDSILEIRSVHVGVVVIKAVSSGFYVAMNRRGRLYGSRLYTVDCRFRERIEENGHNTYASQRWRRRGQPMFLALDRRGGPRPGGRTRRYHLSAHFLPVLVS
FN deposition inh: fibronectin deposition inhibition; inhibition, % at 12.6 µM; AH1F fibroblasts, Alexa488-fibronectin deposition fluorescence, overnight; 350,000 tested, 0.086% active; AID 743247;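 active means mean inhibition across replicates of 30% or more, regardless of how many single replicates reach that level; inconclusive means mean under 30% yet at least half of replicates reach 30%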
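Measured by – fluorescence 485/525 nm · System – AH1F fibroblast monolayer, labelled fibronectin deposition · Amount – 10000 cells per well · Buffer or medium – serum-reduced DMEM (2% serum) · Doses – single dose, pinned · Also added – fluorescent fibronectin at 24 nM final · Schedule – 1 h cell attachment, overnight exposure to compound and label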
SIRT5 inh: blocks human SIRT5 desuccinylation of peptide; Q9NXA8; Purified SirT5, succinyl-peptide AMC, trypsin-coupled fluorescence; inhibition, % at 15 µM; 330,000 tested, 1.1% active; AID 652115; in the data active means inhibition above about 15%; inconclusive means no clear call, values can overlap the other calls
Target sequence (Q9NXA8 whole entry, looked up): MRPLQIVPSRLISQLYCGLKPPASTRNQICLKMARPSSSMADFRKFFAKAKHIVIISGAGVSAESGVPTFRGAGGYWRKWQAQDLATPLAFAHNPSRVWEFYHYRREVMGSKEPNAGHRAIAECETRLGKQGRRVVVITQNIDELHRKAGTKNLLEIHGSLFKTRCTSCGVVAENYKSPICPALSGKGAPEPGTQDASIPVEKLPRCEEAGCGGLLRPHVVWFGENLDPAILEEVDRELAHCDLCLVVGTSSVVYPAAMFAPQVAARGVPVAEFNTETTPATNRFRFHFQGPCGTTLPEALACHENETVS
XiGFP reactiv: X-chromosome reactivation activator; AID 743238; 360,000 tested, 0.055% active; activation, % at 7.58 µM; XiGFP mouse fibroblasts, % GFP-positive cells imaging, 3 d; cells co-treated with 5-aza-dC sensitizer; scaled so ellipticine positive control = 100%;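 active means mean normalized replicate activation at least 10% and every replicate at or above 10%; inconclusive means only one of the two criteria met; inactive means mean below 10% and not all replicates reach 10%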
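System: 68-5-11 XiGFP fibroblast line; Timing: 3 days compound exposure; Compound dosing: one concentration, pinned; Benchmarks: positive control ellipticine, 6 µM final; Buffer or medium: DMEM containing 5-aza-dC.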
DENV2 CPE: protects cells from dengue virus 2 cytopathic effect | DENV2-infected cells, cytopathic effect rescue, plate reader | CPE inhibition, % at 9.99 µM | 350,000 tested, 1.7% active | AID 651640; in the data active means CPE inhibition above about 20%, passing the limit was not always enough; inconclusive means no clear call, values can overlap the other calls; tested in BHK-21 cells
Hits are given with their value; 0 = inactive; ? = inconclusive; - = no result given; + = active, no number. This is a sample that favours compounds with a hit; in the whole collection about 3.8% have one here.

SMILES	ARNT TACC3 PPI	FGF22 binding	FN deposition inh	SIRT5 inh	XiGFP reactiv	DENV2 CPE
C[C@@H]1CN([C@H](C)CO)C(=O)c2cc(NS(=O)(=O)c3ccc(F)cc3)ccc2O[C@@H](C)CCCCO[C@H]1CN(C)Cc1ccncc1	0	0	0	0	0	50.6
O=C(C[C@@H]1CC[C@@H]2[C@H](COC[C@@H](O)CN2Cc2cccc(C(F)(F)F)c2)O1)NCCc1ccccc1	0	0	0	0	0	0
COC(=O)[C@@H]1[C@@H](CO)[C@@H]2Cn3c(ccc(-c4cccc(F)c4)c3=O)[C@@H]2N1CC1CCCC1	0	0	-	0	0	0
O=c1[nH]c(-c2ccccn2)nc(C(F)(F)F)c1Br	63	0	0	0	0	0
CCc1nnc(NC(=O)CSc2sc3c(O)cc(=O)[nH]c3c2C#N)s1	0	0	0	28.8	0	0
COc1ccc(OC)c(C(=O)COC(=O)CNC(=O)c2ccccc2)c1	0	0	0	15.1	0	0
CNC(=O)C[C@@H]1CC[C@@H]2[C@@H](COc3ccc(NC(=O)Nc4ccccc4F)cc3C(=O)N2C)O1	-	-	0	-	0	-
Cc1noc(C)c1S(=O)(=O)N(C)C[C@H]1Oc2ccc(NC(=O)Nc3ccc4c(c3)OCO4)cc2C(=O)N([C@H](C)CO)C[C@@H]1C	-	-	0	-	0	-
COc1ccccc1C#Cc1cnc2c(c1)C(=O)N([C@H](C)CO)C[C@@H](C)[C@H](CN(C)S(=O)(=O)c1cn(C)cn1)O2	0	0	-	0	0	0
O=C(N[C@H]1CC[C@@H](CCn2cc(C3CCCC3)nn2)O[C@@H]1CO)c1cccnc1	-	-	0	0	0	0
Cc1ccc(N2CC(C(=O)Nc3ccc(S(=O)(=O)Nc4nccs4)cc3)CC2=O)cc1C (centres undefined)	0	0	0	18	0	0
C[C@@H]1CN([C@H](C)CO)C(=O)c2cc(NS(=O)(=O)c3ccccc3)ccc2O[C@H]1CN(C)S(=O)(=O)c1ccccc1	0	0	-	0	0	0
CCNc1cc2n(c(=O)n1)CCc1cc(OC)c(OC)cc1-2	0	-	0	-	-	-
O=C(NCC(F)(F)F)[C@@H]1[C@@H](CO)[C@@H]2Cn3c(ccc(-c4cccnc4)c3=O)[C@H]1N2Cc1ccccc1	0	0	-	0	0	0
CCCNC(=O)N1[C@@H]2c3ccc(-c4cccc(OC)c4)c(=O)n3C[C@H]1[C@H](CO)[C@H]2C(=O)NCC	0	0	-	0	0	0
CO[C@H]1CN(C)C(=O)c2ccc(NC(C)=O)cc2OC[C@H](C)N(Cc2cccnc2)C[C@H]1C	-	-	-	-	0	-
Cc1cccc2cc(/C=N/NC(=O)c3ccccc3O)c(Cl)nc12	0	0	0	0	0	0
COc1ccc(OC)c(/C=N/NC(=O)C(=O)N2CCCC2)c1	0	0	0	0	0	?
CNCc1cc(Br)c(OCC(=O)Nc2ccccc2OC)c(OC)c1	0	0	0	24	0	0
CCN(CC)C(=O)C1=C(C)N(Cc2ccccc2)C(=O)C(CC(=O)NCc2ccco2)C1 (centres undefined)	-	43	0	-	0	0
Nc1nc2ccc(Cl)cc2[nH]1	0	43	0	-	0	0
Cc1c(Nc2cc(Cl)c3nonc3c2[N+](=O)[O-])c(=O)n(-c2ccccc2)n1C	0	0	0	0	19	0
N#C[C@@H]1[C@H](c2ccc(-c3ccccc3F)cc2)[C@@H](CO)N1C(=O)C1CC1	0	0	0	0	0	37
COc1ccc(C)cc1N(CC(=O)Nc1cccc(N(C)S(C)(=O)=O)c1)S(C)(=O)=O	0	-	32	-	-	-
COc1ccc(Cn2nnnc2C(c2cc3cc(C)ccc3[nH]c2=O)N2CCN(C)CC2)cc1 (centres undefined)	0	44	0	0	0	0
SMILES	ARNT TACC3 PPI	FGF22 binding	FN deposition inh	SIRT5 inh	XiGFP reactiv	DENV2 CPE
Cn1cnnc1SCC(=O)c1cc2ccccc2o1	0	0	0	0	0	0
Cc1c(C(=O)OCCOc2ccccc2)[nH]c2c1C(=O)CCC2	0	-	-	-	-	-
COc1ccccc1NC(=O)CCC(=O)N/N=C(/C)c1ccc(C)cc1	0	0	0	0	0	0
C[C@H](CO)N1C[C@H](C)[C@@H](CN(C)Cc2ccc(Oc3ccccc3)cc2)Oc2ccc(NC(=O)C3CC3)cc2C1=O	0	0	-	18	0	0
O=C(CSc1cccc2cccnc12)N/N=C/c1cccc(O)c1	0	0	0	0	0	0
Cc1ccc(S(=O)(=O)N(C)C[C@@H]2Oc3ccc(NC(=O)Nc4c(C)noc4C)cc3C(=O)N([C@H](C)CO)C[C@@H]2C)cc1	0	0	-	15.6	0	0
Cc1ccccc1Nc1c(-c2ccccn2)nc2ccccn12	59.3	0	0	0	0	0
CC(C)NC(=O)N(C)C[C@@H]1Oc2ccc(NC(=O)Nc3ccc4c(c3)OCO4)cc2CC(=O)N([C@H](C)CO)C[C@H]1C	0	0	0	0	0	0
C[C@H](CO)N1C[C@H](C)[C@H](CN(C)S(=O)(=O)c2cccs2)Oc2c(NC(=O)c3ccncc3)cccc2C1=O	+	0	-	0	0	0
C[C@@H]1CN([C@H](C)CO)C(=O)c2cc(NC(=O)Nc3cccc4ccccc34)ccc2O[C@@H](C)CCCCO[C@@H]1CN(C)Cc1ccc(C(F)(F)F)cc1	0	0	0	-	0	72
CCN1C(=O)[C@H]2[C@@H](c3ccc(OC)cc3)N3C(=O)CN(CCOC)C(=O)[C@@]3(Cc3ccccc3)[C@H]2C1=O	0	0	0	0	0	66
Cc1noc(C)c1NC(=O)N(C)C[C@H]1Oc2ccc(N(C)C)cc2CC(=O)N([C@H](C)CO)C[C@@H]1C	0	0	0	0	0	0
CCS(=O)(=O)N1CCN(S(=O)(=O)c2ccc(Cl)s2)CC1	0	0	0	0	0	-
CCC/C(O)=C1\C(=O)CCCC1=NCCc1c(C)[nH]c2ccc(OC)cc12	0	43	0	0	0	0
O=C(c1ccc(F)cc1)N1CCC(C(=O)N2CCCc3ccccc32)CC1	-	0	0	-	0	31
N#C[C@@H]1[C@@H](c2ccc(C3=CCCCC3)cc2)[C@@H](CO)N1C(=O)Cc1ccncc1	0	0	0	0	0	0
COCC(=O)Nc1ccc2c(c1)C(=O)N(C)C[C@@H](OC)[C@H](C)CN(C(C)=O)[C@@H](C)CO2	0	0	-	0	0	32
